Laboratory results reported in ChEMBL document CHEMBL4689842, “EUbOPEN Chemogenomics Library wave 1” (2021).

Test system: U2OS
Assay: Multiplex assay against U2OS
Type: toxicity, cell-based
Conditions: human
In short: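 Four dyes were applied at seeding to live cells: Hoechst33342, BioTracker Green Microtubule Cytoskeleton Dye, MitoTracker Red and Annexin V Alexa Fluor 680. Imaging after compound addition used a CQ1 microscope at 37°C and 5% CO2. CellPathfinder machine-learning gating then sorted cells into Hoechst high-intensity objects or normal cells, normal cells into healthy, pyknosed or fragmented nuclei, and pyknosed cells into mitotic or apoptotic, with tubulin, mitochondrial-mass and membrane-permeability phenotypes given as per cents of healthy-nucleus cells.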

[1] = 12 h, 1 µM, compound concentration 1 uM, replicate 1
[2] = 12 h, 1 µM, compound concentration 1 uM, replicate 2
[3] = 12 h, 10 µM, compound concentration 10 uM, replicate 1
[4] = 12 h, 10 µM, compound concentration 10 uM, replicate 2
[5] = 24 h, 1 µM, compound concentration 1 uM, replicate 1
[6] = 24 h, 1 µM, compound concentration 1 uM, replicate 2
[7] = 24 h, 10 µM, compound concentration 10 uM, replicate 1
[8] = 24 h, 10 µM, compound concentration 10 uM, replicate 2
[9] = 48 h, 1 µM, compound concentration 1 uM, replicate 1
[10] = 48 h, 1 µM, compound concentration 1 uM, replicate 2
[11] = 48 h, 10 µM, compound concentration 10 uM, replicate 1
[12] = 48 h, 10 µM, compound concentration 10 uM, replicate 2

CC(C)OC(=O)N1CCC(Oc2ncnc3c2cnn3-c2ccc(S(C)(=O)=O)cc2F)CC1
Population Apoptotic (%) [1]: 57% | Population Fragmented Nuclei (%) [1]: 11% | Population Healthy Nuclei (%) [1]: 80% | Population Hoechst High Intensity Objects (%) [1]: 6% | Population Membrane Permeable-Phenotype (%) [1]: 6% | Population Mitochondria Different-Phenotype (%) [1]: 8% | Population Mitotic Cells (%) [1]: 42% | Population Normal (%) [1]: 93% | Population Pyknosed Nuclei (%) [1]: 7% | Population Tubulin-Different-Phenotype (%) [1]: 12% | Total Cell Count [1]: 95 | Population Apoptotic (%) [2]: 33% | Population Fragmented Nuclei (%) [2]: 5% | Population Healthy Nuclei (%) [2]: 91% | Population Hoechst High Intensity Objects (%) [2]: 7% | Population Membrane Permeable-Phenotype (%) [2]: 4% | Population Mitotic Cells (%) [2]: 66% | Population Normal (%) [2]: 92% | Population Pyknosed Nuclei (%) [2]: 3% | Population Tubulin-Different-Phenotype (%) [2]: 7% | Total Cell Count [2]: 97 | Population Apoptotic (%) [3]: 20% | Population Fragmented Nuclei (%) [3]: 11% | Population Healthy Nuclei (%) [3]: 77% | Population Hoechst High Intensity Objects (%) [3]: 6% | Population Membrane Permeable-Phenotype (%) [3]: 6% | Population Mitochondria Different-Phenotype (%) [3]: 19% | Population Mitotic Cells (%) [3]: 79% | Population Normal (%) [3]: 93% | Population Pyknosed Nuclei (%) [3]: 11% | Population Tubulin-Different-Phenotype (%) [3]: 24% | Total Cell Count [3]: 221 | Population Apoptotic (%) [4]: 18% | Population Fragmented Nuclei (%) [4]: 5% | Population Membrane Permeable-Phenotype (%) [4]: 0% | Population Mitochondria Different-Phenotype (%) [4]: 5% | Population Mitotic Cells (%) [4]: 81% | Population Pyknosed Nuclei (%) [4]: 16% | Population Tubulin-Different-Phenotype (%) [4]: 28% | Total Cell Count [4]: 72 | Population Apoptotic (%) [5]: 57% | Population Fragmented Nuclei (%) [5]: 10% | Population Healthy Nuclei (%) [5]: 83% | Population Hoechst High Intensity Objects (%) [5]: 6% | Population Membrane Permeable-Phenotype (%) [5]: 5% | Population Mitochondria Different-Phenotype (%) [5]: 5% | Population Mitotic Cells (%) [5]: 42% | Population Normal (%) [5]: 93% | Population Pyknosed Nuclei (%) [5]: 6% | Population Tubulin-Different-Phenotype (%) [5]: 11% | Total Cell Count [5]: 123 | Population Apoptotic (%) [6]: 50% | Population Fragmented Nuclei (%) [6]: 4% | Population Healthy Nuclei (%) [6]: 86% | Population Hoechst High Intensity Objects (%) [6]: 2% | Population Mitochondria Different-Phenotype (%) [6]: 4% | Population Mitotic Cells (%) [6]: 50% | Population Normal (%) [6]: 97% | Population Pyknosed Nuclei (%) [6]: 8% | Population Tubulin-Different-Phenotype (%) [6]: 9% | Total Cell Count [6]: 116 | Population Apoptotic (%) [7]: 20% | Population Fragmented Nuclei (%) [7]: 10% | Population Healthy Nuclei (%) [7]: 79% | Population Hoechst High Intensity Objects (%) [7]: 4% | Population Membrane Permeable-Phenotype (%) [7]: 1% | Population Mitochondria Different-Phenotype (%) [7]: 14% | Population Mitotic Cells (%) [7]: 79% | Population Normal (%) [7]: 95% | Population Pyknosed Nuclei (%) [7]: 10% | Population Tubulin-Different-Phenotype (%) [7]: 13% | Total Cell Count [7]: 248 | Population Apoptotic (%) [8]: 33% | Population Fragmented Nuclei (%) [8]: 5% | Population Healthy Nuclei (%) [8]: 87% | Population Hoechst High Intensity Objects (%) [8]: 2% | Population Mitochondria Different-Phenotype (%) [8]: 2% | Population Mitotic Cells (%) [8]: 66% | Population Normal (%) [8]: 97% | Population Pyknosed Nuclei (%) [8]: 6% | Population Tubulin-Different-Phenotype (%) [8]: 31% | Total Cell Count [8]: 93 | Population Apoptotic (%) [9]: 27% | Population Fragmented Nuclei (%) [9]: 6% | Population Healthy Nuclei (%) [9]: 83% | Population Hoechst High Intensity Objects (%) [9]: 4% | Population Membrane Permeable-Phenotype (%) [9]: 1% | Population Mitotic Cells (%) [9]: 72% | Population Normal (%) [9]: 95% | Population Pyknosed Nuclei (%) [9]: 9% | Population Tubulin-Different-Phenotype (%) [9]: 5% | Total Cell Count [9]: 193 | Population Apoptotic (%) [10]: 30% | Population Fragmented Nuclei (%) [10]: 5% | Population Healthy Nuclei (%) [10]: 88% | Population Hoechst High Intensity Objects (%) [10]: 2% | Population Membrane Permeable-Phenotype (%) [10]: 7% | Population Mitochondria Different-Phenotype (%) [10]: 10% | Population Mitotic Cells (%) [10]: 69% | Population Normal (%) [10]: 97% | Population Pyknosed Nuclei (%) [10]: 6% | Population Tubulin-Different-Phenotype (%) [10]: 9% | Total Cell Count [10]: 199 | Population Apoptotic (%) [11]: 35% | Population Fragmented Nuclei (%) [11]: 5% | Population Healthy Nuclei (%) [11]: 82% | Population Hoechst High Intensity Objects (%) [11]: 2% | Population Membrane Permeable-Phenotype (%) [11]: 2% | Population Mitochondria Different-Phenotype (%) [11]: 13% | Population Mitotic Cells (%) [11]: 64% | Population Normal (%) [11]: 97% | Population Pyknosed Nuclei (%) [11]: 11% | Population Tubulin-Different-Phenotype (%) [11]: 8% | Total Cell Count [11]: 324 | Population Apoptotic (%) [12]: 40% | Population Fragmented Nuclei (%) [12]: 3% | Population Healthy Nuclei (%) [12]: 92% | Population Hoechst High Intensity Objects (%) [12]: 1% | Population Mitochondria Different-Phenotype (%) [12]: 12% | Population Mitotic Cells (%) [12]: 60% | Population Normal (%) [12]: 98% | Population Pyknosed Nuclei (%) [12]: 3% | Population Tubulin-Different-Phenotype (%) [12]: 37% | Total Cell Count [12]: 157
